One block for each molecule: values may come before it. The source made the active and inactive calls. The rule behind the calls is not given here.
What was measured:
[1] = target: T1, MIF/CD74 (Macrophage migration inhibitory factor and HLA-DR antigens-associated invariant chain) (Homo sapiens) (UniProt P14174+P04233); experiment: (§1) Inhibition of human biotinylated MIF/CD74 interaction; format: protein assay
[2] = target: T2, MIF/CD74 (Macrophage migration inhibitory factor and HLA-DR antigens-associated invariant chain) (Homo sapiens, UniProt P14174+P04233); experiment: as §1; format: protein assay
T2 sequence (P14174 whole entry): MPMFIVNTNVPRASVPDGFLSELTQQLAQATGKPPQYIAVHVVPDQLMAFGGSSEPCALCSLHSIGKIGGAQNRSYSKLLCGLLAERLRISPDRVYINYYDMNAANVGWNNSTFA
T2 sequence (P04233 whole entry): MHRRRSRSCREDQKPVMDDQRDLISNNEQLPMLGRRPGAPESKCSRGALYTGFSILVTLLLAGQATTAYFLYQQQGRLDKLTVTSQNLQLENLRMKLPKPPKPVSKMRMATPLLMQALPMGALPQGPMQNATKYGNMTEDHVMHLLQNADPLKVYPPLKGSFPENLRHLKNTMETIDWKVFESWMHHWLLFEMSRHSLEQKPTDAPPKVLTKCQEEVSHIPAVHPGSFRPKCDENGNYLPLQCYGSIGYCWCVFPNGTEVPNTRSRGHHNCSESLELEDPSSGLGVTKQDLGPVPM

[3] = target: T3, Macrophage migration inhibitory factor (Homo sapiens, UniProt P14174); experiment: (§2) Inhibition of human MIF tautomerase activity using 4-hydroxyphenylpyruvate as substrate
T3 sequence (P14174 whole entry): T2 sequence (P14174 whole entry)
Procedure, shortened: (§3)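 Recombinant human MIF tautomerase activity with 4-hydroxyphenylpyruvate as substrate. Compounds were tested between 1 nM and 1 mM. Where inhibition plateaued below 50%, the maximum percent inhibition was reported.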

[4] = target: T4, Macrophage migration inhibitory factor (Homo sapiens) (UniProt P14174); experiment: as §2; procedure, shortened: as §3
T4 sequence (whole entry): T2 sequence (P14174 whole entry)

[5] = target: T5, MIF/CD74 (Macrophage migration inhibitory factor and HLA-DR antigens-associated invariant chain) (Homo sapiens, UniProt P04233+P14174); experiment: as §1; format: protein assay
T5 sequence (P14174 whole entry): T2 sequence (P14174 whole entry)
T5 sequence (P04233 whole entry): T2 sequence (P04233 whole entry)

[6] = target: T1, MIF/CD74 (Macrophage migration inhibitory factor and HLA-DR antigens-associated invariant chain) (Homo sapiens); experiment: Binding affinity to human biotinylated MIF/CD74 at 100 nM; format: protein assay
[7] = target: T1, MIF/CD74 (Macrophage migration inhibitory factor and HLA-DR antigens-associated invariant chain) (Homo sapiens); experiment: Activation of human biotinylated MIF/CD74; format: protein assay
[8] = target: T4, Macrophage migration inhibitory factor (Homo sapiens); experiment: Agonist activity at human MIF tautomerase using 4-hydroxyphenylpyruvate as substrate at 100 uM; format: functional
[9] = target: T4, Macrophage migration inhibitory factor (Homo sapiens); experiment: Induction of MIF-dependent ERK1/2 phosphorylation in human fibroblast after 30 mins by Western blotting
[10] = target: T1, MIF/CD74 (Macrophage migration inhibitory factor and HLA-DR antigens-associated invariant chain) (Homo sapiens); experiment: Binding affinity to human biotinylated MIF/CD74 at 150 nM; format: protein assay
[11] = target: T4, Macrophage migration inhibitory factor (Homo sapiens); experiment: Inhibition of MIF-dependent ERK1/2 phosphorylation in human fibroblast after 30 mins by Western blotting
Procedure, shortened: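 MIF-dependent ERK1/2 phosphorylation was measured in human fibroblasts. Phospho-ERK1/2 and total ERK1/2 were detected by western blot. The phospho/total ratio was determined by densitometry across three separate experiments.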

[12] = target: T1, MIF/CD74 (Macrophage migration inhibitory factor and HLA-DR antigens-associated invariant chain) (Homo sapiens); experiment: Binding affinity to human biotinylated MIF/CD74 at 500 nM; format: protein assay

Imax [1]: 16%
Structure (SMILES): Oc1ccc(-c2cn(-c3cccnc3)nn2)cc1

Imax [1]: 23%
Structure (SMILES): Oc1ccc(-c2cn(-c3cccc4ccccc34)nn2)cc1

Imax [1]: 30%
Structure (SMILES): Cc1cccc(Cc2cn(-c3ccc(O)cc3)nn2)c1

Structure (SMILES): Oc1ccc(-n2cc(Cc3cccc(O)c3)nn2)cc1
IC50 [2]: Not Active
IC50 [3]: Not Active

Imax [1]: 8%
Imax [4]: 40%
Structure (SMILES): COc1cccc(Cc2cn(-c3ccc(O)cc3)nn2)c1

Imax [1]: 30%
Structure (SMILES): Oc1ccc(-c2cn(Cc3ccccn3)nn2)cc1

Imax [1]: 12%
Structure (SMILES): Oc1ccc(-c2cn(-c3cncc4ccccc34)nn2)cc1

IC50 [5]: 50000 nM
Structure (SMILES): COc1cccc(Cn2cc(-c3ccc(O)cc3)nn2)c1

Activity [6]: 100%
Activity [7]: 23%
Activity [8]: Active
Activity [9]: Active
Structure (SMILES): Oc1ccc(-n2cc(-c3cccnc3)nn2)cc1

Structure (SMILES): Oc1ccc(-n2cc(-c3cccc4ccccc34)nn2)cc1
IC50 [2]: Not Active

IC50 [5]: 1200 nM
IC50 ([3]; read-out: IC50): 2.5 µM
Structure (SMILES): COC(=O)c1cccc(Cn2cc(-c3ccc(O)cc3)nn2)c1

Activity [10]: 100%
Activity [7]: 39%
Activity [8]: Active
Activity [9]: Active
Structure (SMILES): Oc1ccc(-n2cc(-c3cncc4ccccc34)nn2)cc1

Imax [1]: 20%
Structure (SMILES): Oc1ccc(-c2cn(Cc3cccnc3)nn2)cc1

Structure (SMILES): COc1ccc(Cn2cc(-c3ccc(O)cc3)nn2)cc1
IC50 [2]: Not Active

IC50 [5]: 900 nM
IC50 ([3]; read-out: IC50): 0.75 µM
inhibition [11]: Active
Structure (SMILES): COc1cccc(Cn2cc(-c3ccc(O)cc3)nn2)c1OC

Structure (SMILES): Cc1cccc(Cn2cc(-c3ccc(O)cc3)nn2)c1
IC50 [2]: Not Active

Imax [1]: 23%
IC50 ([3]; read-out: IC50): 690 µM
Structure (SMILES): Oc1ccc(Cc2cn(-c3ccc(O)cc3)nn2)cc1

Imax [1]: 14%
Imax [4]: 35%
Structure (SMILES): COc1ccccc1Cc1cn(-c2ccc(O)cc2)nn1

Structure (SMILES): Oc1ccc(-c2cn(Cc3ccccc3)nn2)cc1
IC50 [2]: Not Active

Imax [1]: 36%
Structure (SMILES): COc1ccc(Cc2cn(-c3ccc(O)cc3)nn2)cc1

Imax [1]: 9%
IC50 ([3]; read-out: IC50): 1000 µM
Structure (SMILES): Oc1ccc(-n2cc(Cc3ccccc3O)nn2)cc1

Activity [12]: 40%
Activity [7]: 31%
Activity [8]: Active
Activity [9]: Active
Structure (SMILES): COc1ccccc1Cn1cc(-c2ccc(O)cc2)nn1

Imax [1]: 22%
Structure (SMILES): COc1ccc(Cc2cn(-c3ccc(O)cc3)nn2)cc1OC

Structure (SMILES): Cc1ccccc1Cn1cc(-c2ccc(O)cc2)nn1
IC50 [2]: Not Active

Structure (SMILES): COc1cccc(Cc2cn(-c3ccc(O)cc3)nn2)c1OC
IC50 [2]: Not Active

IC50 [5]: 3500 nM
Structure (SMILES): Oc1ccc(-n2cc(Cc3ccccc3)nn2)cc1

Structure (SMILES): O=C(O)c1cccc(Cn2cc(-c3ccc(O)cc3)nn2)c1
IC50 [2]: Not Active

— ChEMBL document CHEMBL1287697, “Receptor agonists of macrophage migration inhibitory factor” (Bioorg Med Chem Lett, 2010)
